tested on: LoVo; assay: Antitumor activity against human LoVo cells after 5 days by MTT assay; format: functional, cell-based; conditions: 120 h
Outline: (§1)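 Five human cancer lines (prostate PC-3, glioblastoma U373-MG, colorectal LoVo, NSCLC A549, breast MCF-7) plated at 10⁴ to 3×10⁴ cells/mL depending on cell type, allowed 24 h to attach, then cultured 120 h with or without drug at nine concentrations. MTT reduction to formazan read at 570 nm (reference 630 nm).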

SMILES | IC50 [µM]
CCCCCCCCCCCCCC(=O)N1CCN(c2cc3c(cc2F)c(=O)c(C(=O)O)cn3C2CC2)CC1 | 101
CCCCCCCCOC(=O)N1CCN(c2cc3c(cc2F)c(=O)c(C(=O)O)cn3C2CC2)CC1 | 43
O=C(O)c1cn(C2CC2)c2cc(N3CCN(C(=O)CO)CC3)c(F)cc2c1=O | 408
CCCCC(=O)N1CCN(c2cc3c(cc2F)c(=O)c(C(=O)O)cn3C2CC2)CC1 | 87
CCCCCCC(=O)N1CCN(c2cc3c(cc2F)c(=O)c(C(=O)O)cn3C2CC2)CC1 | 793
O=C(O)c1cn(C2CC2)c2cc(N3CCN(C(=O)Cc4ccccc4)CC3)c(F)cc2c1=O | 41
CC(=O)N1CCN(c2cc3c(cc2F)c(=O)c(C(=O)O)cn3C2CC2)CC1 | 323
CCCCCCCCC(=O)OCC(=O)N1CCN(c2cc3c(cc2F)c(=O)c(C(=O)O)cn3C2CC2)CC1 | 267
CCCC(=O)N1CCN(c2cc3c(cc2F)c(=O)c(C(=O)O)cn3C2CC2)CC1 | 148
CCCCOC(=O)N1CCN(c2cc3c(cc2F)c(=O)c(C(=O)O)cn3C2CC2)CC1 | 52

tested on: PC-3; assay: Antitumor activity against human PC3 cells after 5 days by MTT assay; format: functional, cell-based; conditions: PC-3, 120 h; outline: as §1

SMILES | IC50 [µM]
CCCCCCCCCCCCCC(=O)N1CCN(c2cc3c(cc2F)c(=O)c(C(=O)O)cn3C2CC2)CC1 | 94
CCCCCCCCOC(=O)N1CCN(c2cc3c(cc2F)c(=O)c(C(=O)O)cn3C2CC2)CC1 | 24
O=C(O)c1cn(C2CC2)c2cc(N3CCN(C(=O)CO)CC3)c(F)cc2c1=O | 433
CCCCC(=O)N1CCN(c2cc3c(cc2F)c(=O)c(C(=O)O)cn3C2CC2)CC1 | 73
CCCCCCC(=O)N1CCN(c2cc3c(cc2F)c(=O)c(C(=O)O)cn3C2CC2)CC1 | 779
O=C(O)c1cn(C2CC2)c2cc(N3CCN(C(=O)Cc4ccccc4)CC3)c(F)cc2c1=O | 243
CC(=O)N1CCN(c2cc3c(cc2F)c(=O)c(C(=O)O)cn3C2CC2)CC1 | 680
CCCCCCCCC(=O)OCC(=O)N1CCN(c2cc3c(cc2F)c(=O)c(C(=O)O)cn3C2CC2)CC1 | 257
CCCC(=O)N1CCN(c2cc3c(cc2F)c(=O)c(C(=O)O)cn3C2CC2)CC1 | 85
CCCCOC(=O)N1CCN(c2cc3c(cc2F)c(=O)c(C(=O)O)cn3C2CC2)CC1 | 9

tested on: MCF7; assay: Antitumor activity against human MCF7 cells after 5 days by MTT assay; format: functional, cell-based; conditions: MCF7, 120 h; outline: as §1

SMILES | IC50 [µM]
CCCCCCCCCCCCCC(=O)N1CCN(c2cc3c(cc2F)c(=O)c(C(=O)O)cn3C2CC2)CC1 | 96
CCCCCCCCOC(=O)N1CCN(c2cc3c(cc2F)c(=O)c(C(=O)O)cn3C2CC2)CC1 | 23
O=C(O)c1cn(C2CC2)c2cc(N3CCN(C(=O)CO)CC3)c(F)cc2c1=O | 985
CCCCC(=O)N1CCN(c2cc3c(cc2F)c(=O)c(C(=O)O)cn3C2CC2)CC1 | 316
CCCCCCC(=O)N1CCN(c2cc3c(cc2F)c(=O)c(C(=O)O)cn3C2CC2)CC1 | 754
O=C(O)c1cn(C2CC2)c2cc(N3CCN(C(=O)Cc4ccccc4)CC3)c(F)cc2c1=O | 32
CC(=O)N1CCN(c2cc3c(cc2F)c(=O)c(C(=O)O)cn3C2CC2)CC1 | 803
CCCCCCCCC(=O)OCC(=O)N1CCN(c2cc3c(cc2F)c(=O)c(C(=O)O)cn3C2CC2)CC1 | 255
CCCC(=O)N1CCN(c2cc3c(cc2F)c(=O)c(C(=O)O)cn3C2CC2)CC1 | 172
CCCCOC(=O)N1CCN(c2cc3c(cc2F)c(=O)c(C(=O)O)cn3C2CC2)CC1 | 14

tested on: not listed separately; assay: Stability in phosphate buffer of pH 7.4 after 6 days; format: physicochemical; conditions: read-out: Stability
Outline: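 Compound dissolved at 1 mM in DMSO, diluted with phosphate buffer pH 7.4 to 1 mL, incubated sealed at 37 °C for 6 days. A t0 aliquot was held at 4 °C. HPLC with 280 nm detection and duplicate injections, with expected degradation products as references. Stability is taken as compound peak area over (compound + degradation product) peak area.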

SMILES | remaining at 144 h [%]
CCCCCCCCOC(=O)N1CCN(c2cc3c(cc2F)c(=O)c(C(=O)O)cn3C2CC2)CC1 | 100
CCCCCCC(=O)N1CCN(c2cc3c(cc2F)c(=O)c(C(=O)O)cn3C2CC2)CC1 | 100
CCCCOC(=O)N1CCN(c2cc3c(cc2F)c(=O)c(C(=O)O)cn3C2CC2)CC1 | 100

tested on: not listed separately; assay: Toxicity in ip dosed B6D2F1 mouse assessed as maximum tolerated dose after 28 days; format: organism-based; conditions: in vivo
Outline: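 Healthy mice, three per group, each given a single ip dose and observed for up to 28 days. The MTD index is the highest single dose given without causing any deaths in the group.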

SMILES | MTD at 672 h [mg/kg]
CCCCCCCCOC(=O)N1CCN(c2cc3c(cc2F)c(=O)c(C(=O)O)cn3C2CC2)CC1 | > 80
CCCCCCC(=O)N1CCN(c2cc3c(cc2F)c(=O)c(C(=O)O)cn3C2CC2)CC1 | > 80
CCCCOC(=O)N1CCN(c2cc3c(cc2F)c(=O)c(C(=O)O)cn3C2CC2)CC1 | > 80

tested on: A549; assay: Antitumor activity against human A549 cells after 5 days by MTT assay; format: functional, cell-based; conditions: A549, 120 h; outline: as §1

SMILES | IC50 [µM]
CCCCCCCCCCCCCC(=O)N1CCN(c2cc3c(cc2F)c(=O)c(C(=O)O)cn3C2CC2)CC1 | 56
CCCCCCCCOC(=O)N1CCN(c2cc3c(cc2F)c(=O)c(C(=O)O)cn3C2CC2)CC1 | 21
O=C(O)c1cn(C2CC2)c2cc(N3CCN(C(=O)CO)CC3)c(F)cc2c1=O | 456
CCCCC(=O)N1CCN(c2cc3c(cc2F)c(=O)c(C(=O)O)cn3C2CC2)CC1 | 64
CCCCCCC(=O)N1CCN(c2cc3c(cc2F)c(=O)c(C(=O)O)cn3C2CC2)CC1 | 808
O=C(O)c1cn(C2CC2)c2cc(N3CCN(C(=O)Cc4ccccc4)CC3)c(F)cc2c1=O | 29
CC(=O)N1CCN(c2cc3c(cc2F)c(=O)c(C(=O)O)cn3C2CC2)CC1 | 584
CCCCCCCCC(=O)OCC(=O)N1CCN(c2cc3c(cc2F)c(=O)c(C(=O)O)cn3C2CC2)CC1 | 216
CCCC(=O)N1CCN(c2cc3c(cc2F)c(=O)c(C(=O)O)cn3C2CC2)CC1 | 697
CCCCOC(=O)N1CCN(c2cc3c(cc2F)c(=O)c(C(=O)O)cn3C2CC2)CC1 | 42

tested on: not listed separately; assay: Antitumor activity against human U373MG cells after 5 days by MTT assay; format: functional, cell-based, U-373MG ATCC; conditions: U373 MG, 120 h; outline: as §1

SMILES | IC50 [µM]
CCCCCCCCCCCCCC(=O)N1CCN(c2cc3c(cc2F)c(=O)c(C(=O)O)cn3C2CC2)CC1 | 205
CCCCCCCCOC(=O)N1CCN(c2cc3c(cc2F)c(=O)c(C(=O)O)cn3C2CC2)CC1 | 79
O=C(O)c1cn(C2CC2)c2cc(N3CCN(C(=O)CO)CC3)c(F)cc2c1=O | 294
CCCCC(=O)N1CCN(c2cc3c(cc2F)c(=O)c(C(=O)O)cn3C2CC2)CC1 | 86
CCCCCCC(=O)N1CCN(c2cc3c(cc2F)c(=O)c(C(=O)O)cn3C2CC2)CC1 | 729
O=C(O)c1cn(C2CC2)c2cc(N3CCN(C(=O)Cc4ccccc4)CC3)c(F)cc2c1=O | 34
CC(=O)N1CCN(c2cc3c(cc2F)c(=O)c(C(=O)O)cn3C2CC2)CC1 | 535
CCCCCCCCC(=O)OCC(=O)N1CCN(c2cc3c(cc2F)c(=O)c(C(=O)O)cn3C2CC2)CC1 | 272
CCCC(=O)N1CCN(c2cc3c(cc2F)c(=O)c(C(=O)O)cn3C2CC2)CC1 | 104
CCCCOC(=O)N1CCN(c2cc3c(cc2F)c(=O)c(C(=O)O)cn3C2CC2)CC1 | 31
